# Assay results of several laboratories.
Compound,organism,assay,system,conditions,endpoint,result
Cc1ccc(C(=O)Nc2ccc(CN3CCN(C)CC3)c(C(F)(F)F)c2)cc1C#Cc1cnc2cccnn12,Staphylococcus aureus,microbial growth,NCTC8325,,MIC,> 30 µM
O=C1NC(=S)N/C1=C\c1ccc(-c2ccc(N(c3ccccc3)c3ccccc3)cc2)cc1,Staphylococcus aureus,"microbial killing, broth dilution",ATCC43300,,MBC,> 1000 µg/mL
CCS(=O)(=O)Nc1ccc2c(c1)/C(=C(/Nc1ccc(CN3CCCCC3)cc1)c1ccccc1)C(=O)N2,Staphylococcus aureus,microbial growth,NCTC8325,,MIC,> 30 µM
Cc1nn(-c2nc3ccc(Cl)cc3s2)c2c1C(=O)c1ccccc1-2,Staphylococcus aureus,"microbial growth, well diffusion",NCIM5021,125 µg/mL,inhibition zone,10 mm
CCCCNC(=O)c1ccc(NC(=O)Nc2ccc(Cl)c(C(F)(F)F)c2)cc1,Staphylococcus aureus,microbial growth,NCTC8325,24 h,MIC,> 100 µM
O=C1C=C(OCc2cn(-c3ccc([N+](=O)[O-])cc3)nn2)C(=O)c2ccccc21,Escherichia coli,"microbial growth, broth dilution",ATCC25922,,IC50,396 µg/mL
O=C(O)CN1C(=O)/C(=C/c2c3ccccc3c(-c3ccc(N(c4ccccc4)c4ccccc4)cc3)c3ccccc23)SC1=S,Micrococcus luteus,"microbial killing, broth dilution",ATCC10240,,MBC,125 µg/mL
COC(=O)Nc1ccc(-c2nc(N3CCOCC3)c3cnn(C4CCN(C(=O)OC)CC4)c3n2)cc1,Staphylococcus aureus,microbial growth,NCTC8325,,MIC,> 30 µM
Cc1ccc(C(C)C)cc1OS(=O)(=O)c1cccs1,Escherichia coli,"microbial growth, broth dilution",ATCC25922,,IC50,149 µg/mL
CC(C)c1nn(-c2nc3ccc(Br)cc3s2)c2c1C(=O)c1ccccc1-2,Staphylococcus aureus,"microbial growth, well diffusion",NCIM5021,500 µg/mL,inhibition zone,11 mm
CCCCS(=O)(=O)Oc1cc(C(C)C)ccc1C,Escherichia coli,"microbial growth, broth dilution",ATCC25922,,IC50,156 µg/mL
O=C1NC(=S)S/C1=C\c1ccc(-c2ccc(N(c3ccccc3)c3ccccc3)cc2)cc1,Micrococcus luteus,"microbial killing, broth dilution",ATCC10240,,MBC,500 µg/mL
Cc1ccc2nc(-n3nc(C(C)C)c4c3-c3ccccc3C4=O)sc2c1,Staphylococcus aureus,"microbial growth, well diffusion",NCIM5021,125 µg/mL,inhibition zone,12 mm
O=C(O)CN1C(=O)/C(=C/c2c3ccccc3c(-c3ccc(N(c4ccccc4)c4ccccc4)cc3)c3ccccc23)NC1=S,Micrococcus luteus,"microbial killing, broth dilution",ATCC10240,,MBC,> 1000 µg/mL
Cc1ccc(C(C)C)cc1OS(=O)(=O)c1ccc([N+](=O)[O-])cc1,Escherichia coli,"microbial growth, broth dilution",ATCC25922,,IC50,176 µg/mL
Cc1ccc2nc(-n3nc(CC(C)C)c4c3-c3ccccc3C4=O)sc2c1,Staphylococcus aureus,"microbial growth, well diffusion",NCIM5021,250 µg/mL,inhibition zone,11 mm
O=C(O)CN1C(=O)/C(=C/c2ccc(-c3ccc(N(c4ccccc4)c4ccccc4)cc3)cc2)SC1=S,Micrococcus luteus,"microbial killing, broth dilution",ATCC10240,,MBC,31.3 µg/mL
[H]/N=C(/N)N[C@H]1[C@H](O)[C@@H](O)[C@H](O[C@@H]2O[C@@H](C)[C@](O)(C=O)[C@H]2O[C@@H]2O[C@@H](CO)[C@H](O)[C@@H](O)[C@@H]2NC)[C@@H](N/C(N)=N\[H])[C@@H]1O,Staphylococcus aureus,"microbial growth, well diffusion",NCIM5021,1000 µg/mL,inhibition zone,30 mm
O=C(Nc1cccc(Cl)c1)Nc1ncc(CCNc2ncnc3ccsc23)s1,Staphylococcus aureus,microbial growth,NCTC8325,,MIC,> 30 µM
O=[N+]([O-])c1ccc(S(=O)(=O)Oc2cccc3cccnc23)cc1,Escherichia coli,"microbial growth, broth dilution",ATCC25922,,IC50,215 µg/mL
COc1ccc2nc(-n3nc(CC(C)C)c4c3-c3ccccc3C4=O)sc2c1,Staphylococcus aureus,"microbial growth, well diffusion",NCIM5021,500 µg/mL,inhibition zone,12 mm
C[C@@H](Oc1cc(-c2cnn(C3CCNCC3)c2)cnc1N)c1c(Cl)ccc(F)c1Cl,Staphylococcus aureus,microbial growth,NCTC8325,,MIC,> 30 µM
Cc1nn(-c2nc3ccc(Br)cc3s2)c2c1C(=O)c1ccccc1-2,Staphylococcus aureus,"microbial growth, well diffusion",NCIM5021,500 µg/mL,inhibition zone,12 mm
O=C(O)CN1C(=O)/C(=C/c2ccc(-c3ccc(N(c4ccccc4)c4ccccc4)cc3)cc2)NC1=S,Micrococcus luteus,"microbial killing, broth dilution",ATCC10240,,MBC,31.3 µg/mL
O=C(O)c1ccc(-n2cc(COc3cccc4cccnc34)nn2)cc1,Escherichia coli,"microbial growth, broth dilution",ATCC25922,,IC50,108 µg/mL
Cc1cc(C(=O)NOCCO)c(Nc2ccc(I)cc2F)n(C)c1=O,Staphylococcus aureus,microbial growth,NCTC8325,,MIC,> 30 µM
CC(C)Cc1nn(-c2nc3ccc(Br)cc3s2)c2c1C(=O)c1ccccc1-2,Staphylococcus aureus,"microbial growth, well diffusion",NCIM5021,1000 µg/mL,inhibition zone,21 mm
O=C(O)CN1C(=O)/C(=C/c2ccc(-c3ccc(N(c4ccccc4)c4ccccc4)cc3)c3ccccc23)NC1=S,Micrococcus luteus,"microbial killing, broth dilution",ATCC10240,,MBC,> 1000 µg/mL
COc1cc(Nc2ncc(F)c(Nc3ccc4c(n3)N(COP(=O)(O)O)C(=O)C(C)(C)O4)n2)cc(OC)c1OC,Staphylococcus aureus,microbial growth,NCTC8325,,MIC,> 30 µM
O=C1NC(=S)N/C1=C\c1ccc(-c2ccc(N(c3ccccc3)c3ccccc3)cc2)c2ccccc12,Micrococcus luteus,"microbial killing, broth dilution",ATCC10240,,MBC,> 1000 µg/mL
O=C(Nc1ccccc1-c1ccc(F)c(F)c1)c1nccnc1C(F)(F)F,Alternaria solani,microbial growth,,,EC50,0.15 µg/mL
